Measurements: ChEMBL document CHEMBL2150931, “Design, synthesis, and biological activity of a novel series of human sirtuin-2-selective inhibitors” (J Med Chem, 2012)

Columns and labels:
[1] = target: T1, NAD-dependent protein deacetylase sirtuin-2 (Homo sapiens) (UniProt Q8IXJ6); experiment: Inhibition of SIRT2 in human HCT116 cells assessed as increase in acetylated alpha-tubulin after 8 hrs by Western blot analysis; type: cell-based; details: HCT-116
T1 sequence (whole entry): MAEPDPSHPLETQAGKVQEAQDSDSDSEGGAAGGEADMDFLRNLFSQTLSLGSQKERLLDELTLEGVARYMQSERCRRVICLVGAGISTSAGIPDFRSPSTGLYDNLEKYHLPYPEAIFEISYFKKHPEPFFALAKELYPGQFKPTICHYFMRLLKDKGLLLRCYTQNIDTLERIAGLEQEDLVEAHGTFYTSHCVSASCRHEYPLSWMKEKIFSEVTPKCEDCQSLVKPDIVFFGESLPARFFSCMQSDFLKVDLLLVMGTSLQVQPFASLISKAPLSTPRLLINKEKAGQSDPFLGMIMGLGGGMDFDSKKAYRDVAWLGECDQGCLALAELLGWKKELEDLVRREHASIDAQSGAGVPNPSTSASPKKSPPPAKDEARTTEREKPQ
Procedure, shortened: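 HCT116 cells grown in McCoy's 5A with 10% FBS. 5×10⁵ cells exposed 8 h to compound at 1 or 10 μM, alongside 20 μM etoposide. SDS lysates equalized by Bradford assay and run on 15% SDS-PAGE, then blotted onto nitrocellulose. Blots probed overnight at 4 °C for acetyl-p53, p53, acetyl-α-tubulin and α-tubulin, and detected by ECL. Signal given as acetylated/total protein ratio.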

Histone deacetylase 1 = Histone deacetylase 1 (Homo sapiens, UniProt Q13547); experiment: Inhibition of HDAC1
Histone deacetylase 1, sequence (Q13547 whole entry): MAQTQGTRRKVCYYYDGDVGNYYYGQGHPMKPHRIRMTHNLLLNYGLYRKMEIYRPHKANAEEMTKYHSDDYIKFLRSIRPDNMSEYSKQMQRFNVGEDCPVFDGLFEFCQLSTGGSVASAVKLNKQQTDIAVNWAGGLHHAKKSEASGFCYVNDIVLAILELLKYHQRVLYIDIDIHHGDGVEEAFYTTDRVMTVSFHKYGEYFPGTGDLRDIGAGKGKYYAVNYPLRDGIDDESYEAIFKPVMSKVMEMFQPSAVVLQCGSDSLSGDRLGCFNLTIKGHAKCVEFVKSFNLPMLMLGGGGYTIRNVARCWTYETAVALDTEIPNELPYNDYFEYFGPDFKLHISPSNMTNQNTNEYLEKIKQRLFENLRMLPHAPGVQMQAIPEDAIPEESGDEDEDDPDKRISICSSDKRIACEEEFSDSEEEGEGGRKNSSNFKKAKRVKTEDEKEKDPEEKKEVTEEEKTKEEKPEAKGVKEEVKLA

Histone deacetylase 5 = Histone deacetylase 5 (Homo sapiens, UniProt Q9UQL6); experiment: Inhibition of HDAC5
Histone deacetylase 5, sequence (Q9UQL6 whole entry): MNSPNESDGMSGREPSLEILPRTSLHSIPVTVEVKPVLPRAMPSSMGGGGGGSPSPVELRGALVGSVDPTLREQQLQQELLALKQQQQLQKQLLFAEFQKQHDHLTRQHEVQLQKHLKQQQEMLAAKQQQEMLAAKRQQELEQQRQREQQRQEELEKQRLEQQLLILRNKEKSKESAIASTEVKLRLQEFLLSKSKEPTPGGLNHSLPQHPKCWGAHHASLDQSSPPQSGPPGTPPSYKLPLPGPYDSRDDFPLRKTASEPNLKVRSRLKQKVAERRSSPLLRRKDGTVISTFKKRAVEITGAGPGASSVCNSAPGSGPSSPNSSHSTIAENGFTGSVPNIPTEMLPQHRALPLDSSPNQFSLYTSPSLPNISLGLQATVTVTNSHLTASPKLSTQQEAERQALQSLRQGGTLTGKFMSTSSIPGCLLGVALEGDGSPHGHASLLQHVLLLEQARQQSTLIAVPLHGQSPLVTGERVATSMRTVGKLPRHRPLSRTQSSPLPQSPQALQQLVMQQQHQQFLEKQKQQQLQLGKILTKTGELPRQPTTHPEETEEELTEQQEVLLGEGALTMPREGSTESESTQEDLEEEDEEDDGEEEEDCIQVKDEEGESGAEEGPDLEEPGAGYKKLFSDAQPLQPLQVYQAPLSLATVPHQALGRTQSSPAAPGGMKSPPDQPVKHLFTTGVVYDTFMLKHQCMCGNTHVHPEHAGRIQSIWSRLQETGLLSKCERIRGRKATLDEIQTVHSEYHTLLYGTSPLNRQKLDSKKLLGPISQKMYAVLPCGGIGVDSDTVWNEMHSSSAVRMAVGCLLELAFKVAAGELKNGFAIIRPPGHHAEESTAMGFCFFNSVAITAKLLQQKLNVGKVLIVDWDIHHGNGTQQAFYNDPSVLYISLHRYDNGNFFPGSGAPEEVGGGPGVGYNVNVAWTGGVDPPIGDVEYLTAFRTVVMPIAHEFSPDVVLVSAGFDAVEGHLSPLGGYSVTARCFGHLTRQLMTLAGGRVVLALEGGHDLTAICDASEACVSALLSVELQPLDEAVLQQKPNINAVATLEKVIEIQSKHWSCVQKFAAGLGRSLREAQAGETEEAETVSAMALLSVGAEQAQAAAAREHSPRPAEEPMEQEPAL

[2] = target: T2, Protein deacetylase HDAC6 (Homo sapiens, UniProt Q9UBN7); experiment: Inhibition of HDAC6
T2 sequence (Q9UBN7 whole entry): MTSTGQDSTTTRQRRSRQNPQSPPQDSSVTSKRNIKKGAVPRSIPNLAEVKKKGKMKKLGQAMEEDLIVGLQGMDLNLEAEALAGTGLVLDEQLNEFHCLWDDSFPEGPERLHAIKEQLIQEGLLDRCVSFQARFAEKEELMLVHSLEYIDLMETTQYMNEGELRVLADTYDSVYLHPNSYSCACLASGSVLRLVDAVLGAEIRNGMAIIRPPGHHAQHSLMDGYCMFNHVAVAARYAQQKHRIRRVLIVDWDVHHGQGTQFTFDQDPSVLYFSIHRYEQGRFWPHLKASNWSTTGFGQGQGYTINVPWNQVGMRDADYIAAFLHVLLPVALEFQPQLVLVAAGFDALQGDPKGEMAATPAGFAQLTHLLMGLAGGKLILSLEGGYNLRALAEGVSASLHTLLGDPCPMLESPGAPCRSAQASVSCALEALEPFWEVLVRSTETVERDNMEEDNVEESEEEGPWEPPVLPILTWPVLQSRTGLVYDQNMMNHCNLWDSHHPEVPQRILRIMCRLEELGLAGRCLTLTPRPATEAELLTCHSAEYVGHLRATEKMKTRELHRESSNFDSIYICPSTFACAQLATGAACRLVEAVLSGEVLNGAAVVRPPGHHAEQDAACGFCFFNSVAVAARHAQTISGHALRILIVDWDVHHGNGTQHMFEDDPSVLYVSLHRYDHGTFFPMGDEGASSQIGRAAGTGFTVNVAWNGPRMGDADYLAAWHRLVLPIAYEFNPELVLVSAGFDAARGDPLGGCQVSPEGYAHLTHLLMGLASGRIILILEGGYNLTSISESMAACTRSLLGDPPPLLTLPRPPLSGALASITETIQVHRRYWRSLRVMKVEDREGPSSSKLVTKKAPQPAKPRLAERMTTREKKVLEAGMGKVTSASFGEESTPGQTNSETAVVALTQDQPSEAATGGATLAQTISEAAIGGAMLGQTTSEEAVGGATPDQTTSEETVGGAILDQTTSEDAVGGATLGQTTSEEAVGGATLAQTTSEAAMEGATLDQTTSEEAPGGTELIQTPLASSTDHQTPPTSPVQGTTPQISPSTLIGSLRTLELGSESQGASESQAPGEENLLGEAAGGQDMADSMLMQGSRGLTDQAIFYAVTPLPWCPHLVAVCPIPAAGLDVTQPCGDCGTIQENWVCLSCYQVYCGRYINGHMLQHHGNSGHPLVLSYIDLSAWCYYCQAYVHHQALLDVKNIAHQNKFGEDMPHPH

Histone deacetylase 7 = target: T3, Histone deacetylase 7 (Homo sapiens, UniProt Q8WUI4); experiment: Inhibition of HDAC7
T3 sequence (Q8WUI4 whole entry): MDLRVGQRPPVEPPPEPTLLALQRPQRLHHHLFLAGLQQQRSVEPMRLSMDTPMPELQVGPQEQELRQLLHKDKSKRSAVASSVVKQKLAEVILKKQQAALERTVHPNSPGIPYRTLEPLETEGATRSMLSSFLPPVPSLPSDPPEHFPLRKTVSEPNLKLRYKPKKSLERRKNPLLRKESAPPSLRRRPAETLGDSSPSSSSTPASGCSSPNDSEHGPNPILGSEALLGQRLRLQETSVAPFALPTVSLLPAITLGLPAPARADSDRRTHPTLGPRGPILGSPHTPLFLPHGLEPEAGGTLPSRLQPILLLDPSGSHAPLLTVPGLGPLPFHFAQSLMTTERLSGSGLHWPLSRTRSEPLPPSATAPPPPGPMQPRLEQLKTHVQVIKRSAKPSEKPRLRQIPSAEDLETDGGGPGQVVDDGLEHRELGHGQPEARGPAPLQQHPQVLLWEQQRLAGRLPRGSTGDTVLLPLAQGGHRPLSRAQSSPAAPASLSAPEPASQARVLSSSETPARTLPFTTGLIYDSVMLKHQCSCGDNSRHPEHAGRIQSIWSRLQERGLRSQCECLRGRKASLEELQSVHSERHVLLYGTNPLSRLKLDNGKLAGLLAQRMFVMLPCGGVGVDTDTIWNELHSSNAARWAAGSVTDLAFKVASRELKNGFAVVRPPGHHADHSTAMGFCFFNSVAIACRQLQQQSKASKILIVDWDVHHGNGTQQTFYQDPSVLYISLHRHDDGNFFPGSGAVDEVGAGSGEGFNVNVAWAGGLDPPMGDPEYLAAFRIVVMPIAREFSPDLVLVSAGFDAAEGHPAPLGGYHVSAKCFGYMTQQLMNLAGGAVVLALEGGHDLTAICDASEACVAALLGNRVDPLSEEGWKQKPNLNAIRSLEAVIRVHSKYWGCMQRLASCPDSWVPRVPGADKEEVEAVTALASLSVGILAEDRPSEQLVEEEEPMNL

inhibition [1]: Dose-dependent effect
IC50 (Histone deacetylase 1): > 30 µM
IC50 (Histone deacetylase 5): > 30 µM
IC50 [2]: > 30 µM
IC50 (Histone deacetylase 7): > 30 µM
Compound: NC(=O)c1ccccc1Nc1cccc(OCCc2ccccc2)c1
